According to ChEMBL document CHEMBL1122934, “Angiotensin-converting enzyme inhibitors. New orally active antihypertensive (mercaptoalkanoyl)- and [(acylthio)alkanoyl]glycine derivatives” (J Med Chem, 1985):

What follows are compounds tested against T1, Angiotensin-converting enzyme (Rattus norvegicus) (UniProt P47820) (assay: Peroral dose required to inhibit angiotensin I induced vasopressor response in normotensive conscious rats).
T1 sequence (whole entry): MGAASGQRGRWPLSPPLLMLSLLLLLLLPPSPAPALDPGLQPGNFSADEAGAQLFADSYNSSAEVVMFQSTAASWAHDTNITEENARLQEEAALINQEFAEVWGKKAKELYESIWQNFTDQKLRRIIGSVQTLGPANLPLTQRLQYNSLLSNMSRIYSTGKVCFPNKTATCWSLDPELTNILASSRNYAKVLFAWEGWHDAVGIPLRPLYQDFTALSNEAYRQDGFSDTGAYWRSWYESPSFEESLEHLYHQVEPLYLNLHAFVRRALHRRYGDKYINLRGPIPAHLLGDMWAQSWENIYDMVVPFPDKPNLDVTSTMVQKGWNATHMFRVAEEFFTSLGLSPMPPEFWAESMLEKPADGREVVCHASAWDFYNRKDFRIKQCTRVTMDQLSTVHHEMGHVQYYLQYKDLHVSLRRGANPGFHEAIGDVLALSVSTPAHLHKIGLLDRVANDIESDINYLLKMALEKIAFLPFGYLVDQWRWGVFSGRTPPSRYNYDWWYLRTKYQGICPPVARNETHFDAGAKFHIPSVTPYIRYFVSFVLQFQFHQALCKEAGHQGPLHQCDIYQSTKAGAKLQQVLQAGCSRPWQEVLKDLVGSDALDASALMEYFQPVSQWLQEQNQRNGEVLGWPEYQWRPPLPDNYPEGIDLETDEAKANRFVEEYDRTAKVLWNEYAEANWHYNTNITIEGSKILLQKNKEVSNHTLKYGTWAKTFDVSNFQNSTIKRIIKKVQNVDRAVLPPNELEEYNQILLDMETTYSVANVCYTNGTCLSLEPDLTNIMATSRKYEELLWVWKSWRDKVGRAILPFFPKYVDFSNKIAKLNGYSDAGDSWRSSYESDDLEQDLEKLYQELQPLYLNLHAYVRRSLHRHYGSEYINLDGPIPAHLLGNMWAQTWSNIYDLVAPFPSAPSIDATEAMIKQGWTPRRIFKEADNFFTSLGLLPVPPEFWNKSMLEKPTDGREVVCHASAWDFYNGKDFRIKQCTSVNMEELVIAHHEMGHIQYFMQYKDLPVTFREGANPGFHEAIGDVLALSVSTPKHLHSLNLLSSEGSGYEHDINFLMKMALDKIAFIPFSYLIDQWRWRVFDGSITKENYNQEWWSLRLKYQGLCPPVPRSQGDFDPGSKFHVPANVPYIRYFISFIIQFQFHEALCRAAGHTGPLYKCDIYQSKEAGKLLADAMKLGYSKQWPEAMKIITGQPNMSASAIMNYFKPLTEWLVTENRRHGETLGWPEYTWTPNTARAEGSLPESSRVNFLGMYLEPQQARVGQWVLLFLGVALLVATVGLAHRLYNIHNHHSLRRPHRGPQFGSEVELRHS
Format: functional
In short: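 Male normotensive rats with aortic and vena caval catheters, used ≥6 days later while restrained; angiotensins I and II 0.25 μg/kg iv every 10 min. One oral inhibitor dose in 0.5% gum tragacanth suspension; angiotensin I repeated every 10 min for ≥2 h. Maximum inhibition as % of initial response; ID50 from dose-response plot.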

SMILES | ID50
CC(=O)SCC(C)C(=O)N(CC(=O)O)C1CCCCCC1 (stereo not drawn) | 0.06 mg/kg
C[C@@H](CSC(=O)C(C)(C)C)C(=O)N(CC(=O)O)C1CCCC1 | 25 mg/kg
CSCCCN(CC(=O)O)C(=O)C(C)CSC(C)=O (stereo not drawn) | 1.5 mg/kg
CC(CSC(=O)C(C)(C)C)C(=O)N(CC(=O)O)C1CCCC1 (stereo not drawn) | 0.15 mg/kg
CC(=O)SCC(C)C(=O)N(CC(=O)O)C1CC2CCC1C2 (stereo in doubt; 30) [listing 1 of 2 here] | 0.06 mg/kg
CC(CS)C(=O)N(CC(=O)O)C1CCCCCC1 (stereo not drawn) | 0.05 mg/kg
CC(CSC(=O)CC(C)(C)C)C(=O)N(CC(=O)O)C1CCCC1 (stereo not drawn) | 1.2 mg/kg
CC(CS)C(=O)N(CC(=O)O)C1CCCC1 (stereo not drawn) | 0.15 mg/kg
CC(=O)SCC(C)C(=O)N(CC(=O)O)c1ccccc1 (stereo not drawn) | 0.2 mg/kg
CC(CS)C(=O)N(CC(=O)O)C1Cc2ccccc2C1 (stereo not drawn) | 0.15 mg/kg
CC(=O)SCC(C)C(=O)N(CC(=O)O)C1CC1 (stereo not drawn) | 0.2 mg/kg
CC(=O)SCC(C)C(=O)N(CC(=O)O)c1ccc(C)cc1 (stereo not drawn) | 0.15 mg/kg
CC(CS)C(=O)N(CC(=O)O)C1CCCCC1 (stereo not drawn) | 0.1 mg/kg

Next, values leading:

ID50 | SMILES
0.15 mg/kg | CC(=O)SCC(C)C(=O)N(CC(=O)O)C1CCCC1 (stereo not drawn)
0.15 mg/kg | CC(=O)SCC(C)C(=O)N(CC(=O)O)c1cccc(C)c1 (stereo not drawn)
1.5 mg/kg | CC(=O)SCC(C)C(=O)N(CC(=O)O)c1ccc2c(c1)CCC2 (stereo not drawn)
0.1 mg/kg | CC(CS)C(=O)N(CC(=O)O)C1CC2CCC1C2 (stereo not drawn)
0.3 mg/kg | CC(CS)C(=O)N(CC(=O)O)C1CC1 (stereo not drawn)
0.3 mg/kg | CC(CS)C(=O)N(CC(=O)O)C1CCC1 (stereo not drawn)

These compounds were tested against T2, Angiotensin-converting enzyme (Oryctolagus cuniculus, UniProt P12822) (assay: In vitro inhibitory activity against rabbit lung Angiotensin I converting enzyme at pH 8.3).
T2 sequence (P12822 whole entry): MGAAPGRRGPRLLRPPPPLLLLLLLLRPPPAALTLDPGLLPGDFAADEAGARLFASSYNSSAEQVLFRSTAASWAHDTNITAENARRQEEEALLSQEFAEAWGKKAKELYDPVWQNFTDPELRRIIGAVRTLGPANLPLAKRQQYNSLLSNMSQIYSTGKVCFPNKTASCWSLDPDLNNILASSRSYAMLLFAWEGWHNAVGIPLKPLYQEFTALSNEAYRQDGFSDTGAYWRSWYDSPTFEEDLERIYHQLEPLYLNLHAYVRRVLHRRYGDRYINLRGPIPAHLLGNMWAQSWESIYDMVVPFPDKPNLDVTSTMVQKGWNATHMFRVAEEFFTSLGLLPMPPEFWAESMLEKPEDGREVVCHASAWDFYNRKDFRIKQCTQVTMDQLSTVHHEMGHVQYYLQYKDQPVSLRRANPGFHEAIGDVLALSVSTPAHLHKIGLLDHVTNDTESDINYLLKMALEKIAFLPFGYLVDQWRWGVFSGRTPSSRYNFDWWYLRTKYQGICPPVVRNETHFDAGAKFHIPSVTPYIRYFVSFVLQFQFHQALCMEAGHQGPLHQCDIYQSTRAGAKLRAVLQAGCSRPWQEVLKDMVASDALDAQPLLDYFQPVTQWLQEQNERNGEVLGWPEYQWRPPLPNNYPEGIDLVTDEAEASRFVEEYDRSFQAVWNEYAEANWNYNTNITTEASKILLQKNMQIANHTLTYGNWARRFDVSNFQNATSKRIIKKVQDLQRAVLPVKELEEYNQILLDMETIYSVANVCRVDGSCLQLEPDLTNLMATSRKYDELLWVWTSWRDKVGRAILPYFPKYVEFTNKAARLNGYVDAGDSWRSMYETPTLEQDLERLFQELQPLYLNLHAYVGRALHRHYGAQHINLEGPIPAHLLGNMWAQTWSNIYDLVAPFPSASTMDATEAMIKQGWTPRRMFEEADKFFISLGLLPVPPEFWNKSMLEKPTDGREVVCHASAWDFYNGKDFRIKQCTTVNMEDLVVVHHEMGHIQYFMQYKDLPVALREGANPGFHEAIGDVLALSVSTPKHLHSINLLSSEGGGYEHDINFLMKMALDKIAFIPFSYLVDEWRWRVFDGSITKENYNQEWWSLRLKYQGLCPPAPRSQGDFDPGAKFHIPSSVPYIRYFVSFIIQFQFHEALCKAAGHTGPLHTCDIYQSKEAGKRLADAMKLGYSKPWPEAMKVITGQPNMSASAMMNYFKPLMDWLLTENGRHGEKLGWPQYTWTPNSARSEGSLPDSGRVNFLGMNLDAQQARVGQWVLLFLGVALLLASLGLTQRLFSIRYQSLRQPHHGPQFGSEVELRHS

SMILES | IC50
CC(=O)SCC(C)C(=O)N(CC(=O)O)c1ccccc1C (stereo not drawn) | 550 nM
C[C@@H](CSC(=O)C(C)(C)C)C(=O)N(CC(=O)O)C1CCCC1 | > 100000 nM
CSCCCN(CC(=O)O)C(=O)C(C)CSC(C)=O (stereo not drawn) | 900 nM
CC(=O)SCC(C)C(=O)N(CC(=O)O)C[C@H]1CC2CC(C1C)C2(C)C (stereo partly drawn) | 140 nM
CC(=O)SCC(C)C(=O)N(CC(=O)O)C(C)C (stereo not drawn) | 5900 nM
C#CCN(CC(=O)O)C(=O)C(C)CS (stereo not drawn) | 270 nM
CC(CS)C(=O)N(C)CC(=O)O (stereo not drawn) | 130 nM
CC(CS)C(=O)N(CC(=O)O)CC1CC2CC(C1C)C2(C)C (stereo not drawn) | 440 nM
CC(=O)SCC(C)C(=O)N(CC(=O)O)C1CCCCC1 (stereo not drawn) | 270 nM
CC(=O)SCC(C)C(=O)N(CC(=O)O)CC1CCCO1 (stereo not drawn) | 1900 nM
CC(=O)SCC(C)C(=O)N(CC(=O)O)C1Cc2ccccc2C1 (stereo not drawn) | 340 nM
CC(=O)SCC(C)C(=O)N(CC(=O)O)Cc1ccco1 (stereo not drawn) | 700 nM
CC(S)C(=O)NCC(=O)O (stereo not drawn) [TIOPRONIN] | 1900 nM
CC(=O)SCC(C)C(=O)N(CC(=O)O)c1ccc(F)cc1 (stereo not drawn) | 600 nM
C#CCN(CC(=O)O)C(=O)C(C)CSC(C)=O (stereo not drawn) | 4500 nM
CC(CS)C(=O)N(CC(=O)O)Cc1ccco1 (stereo not drawn) | 170 nM
CC(CSC(=O)C(C)(C)C)C(=O)N(CC(=O)O)C1CCCC1 (stereo not drawn) | 3700 nM

SMILES | IC50
CC(=O)SCC(C)C(=O)N(CC(=O)O)C1CCC1 (stereo not drawn) | 220 nM
CC(=O)SCC(C)C(=O)N(CC(=O)O)C1CCS(=O)(=O)C1 (stereo not drawn) | 280 nM
CCN1CCCC1CN(CC(=O)O)C(=O)C(C)CS (stereo not drawn) | 640 nM
COc1cccc(N(CC(=O)O)C(=O)C(C)CSC(C)=O)c1 (stereo not drawn) | 110 nM
CC(=O)SCC(C)C(=O)N(CC(=O)O)Cc1cccs1 (stereo not drawn) | 750 nM
CC(CS)C(=O)N(CC(=O)O)C[C@H]1CC2CC(C1C)C2(C)C (stereo partly drawn) | 160 nM
CC(CSC(=O)CC(C)(C)C)C(=O)N(CC(=O)O)C1CCCC1 (stereo not drawn) | 15000 nM
CC(CS)C(=O)NCC(=O)O (stereo not drawn) | 210 nM
CC(=O)SCC(C)C(=O)N(CC(=O)O)c1ccccc1 (stereo not drawn) | 300 nM
Cc1ccccc1N(CC(=O)O)C(=O)C(C)CS (stereo not drawn) | 120 nM
CC(=O)SCC(C)C(=O)N(CC(=O)O)C1CC1 (stereo not drawn) | 540 nM
CC(=O)SCC(C)C(=O)N(CC(=O)O)c1ccc(C)cc1 (stereo not drawn) | 130 nM
CC(CS)C(=O)N(CC(=O)O)C1CCS(=O)(=O)C1 (stereo not drawn) | 280 nM
CC(=O)SCC(C)C(=O)N(CC(=O)O)CC1CC2CC(C1C)C2(C)C (stereo not drawn) | 85 nM
CC(=O)SCC(C)C(=O)N(C1CC1)C(C)C(=O)O (stereo not drawn) | 220 nM
CC(CS)C(=O)N(CC(=O)O)CC1CCCO1 (stereo not drawn) | 130 nM

Results, then the compound that gave them:

IC50 | SMILES
82 nM | CC(=O)SCC(C)C(=O)N(CC(=O)O)C1CCCC1 (stereo not drawn)
79 nM | CC(CS)C(=O)N(C1CC1)C(C)C(=O)O (stereo not drawn)
75 nM | CC(=O)SCC(C)C(=O)N(CC(=O)O)c1cccc(C)c1 (stereo not drawn)
75 nM | CSc1cccc(N(CC(=O)O)C(=O)C(C)CSC(C)=O)c1 (stereo not drawn)
75 nM | CCN(CC(=O)O)C(=O)C(C)CS (stereo not drawn)
72 nM | CC(CS)C(=O)N(CC(=O)O)C(C)C (stereo not drawn)
64 nM | CCCCc1ccc(N(CC(=O)O)C(=O)C(C)CSC(C)=O)cc1 (stereo not drawn)
60 nM | CC(=O)SCC(C)C(=O)N(CC(=O)O)c1ccc(C(C)C)cc1 (stereo not drawn)
55 nM | CC(CS)C(=O)N(CC(=O)O)Cc1cccs1 (stereo not drawn)
52 nM | CC(=O)SCC(C)C(=O)N(CC(=O)O)C1CC2CCC1C2 (stereo in doubt; 31)
51 nM | CC(=O)SCC(C)C(=O)N(CC(=O)O)c1cccc(F)c1 (stereo not drawn)
48 nM | CC(=O)SCC(C)C(=O)N(CC(=O)O)c1ccc2c(c1)CCC2 (stereo not drawn)
45 nM | CC(=O)SCC(C)C(=O)N(CC(=O)O)C1CCC2CC1C2(C)C (stereo not drawn)
44 nM | Cc1cc(C)cc(N(CC(=O)O)C(=O)C(C)CS)c1 (stereo not drawn)
44 nM | CC(=O)SCC(C)C(=O)N(CC(=O)O)c1cc(C)cc(C)c1 (stereo not drawn)
32 nM | CC(CS)C(=O)N(CC(=O)O)C1CC2CCC1C2 (stereo not drawn)
30 nM | CC(CS)C(=O)N(CC(=O)O)C1CC1 (stereo not drawn)
20 nM | CC(=O)SCC(C)C(=O)N(CC(=O)O)C1CC2CCC1C2 (stereo in doubt; 30) [listing 2 of 2 here]
19 nM | Cc1cccc(N(CC(=O)O)C(=O)C(C)CS)c1 (stereo not drawn)
18 nM | CC(CS)C(=O)N(CC(=O)O)C1CCC1 (stereo not drawn)
5 nM | Cc1ccc(N(CC(=O)O)C(=O)C(C)CS)cc1 (stereo not drawn)
